# Laboratory results reported in ChEMBL document CHEMBL4145465, “Design, synthesis and biological evaluation of novel ring-opened cromakalim analogues with relaxant effects on vascular and respiratory smooth muscles and as stimulators of elastin synthesis” (Eur J Med Chem, 2018).
# The source made the active and inactive calls. The rule behind the calls is not given here.
# Legend:
# Thoracic aorta [1] = test: Vasorelaxing activity in Wistar rat endothelium-intact thoracic aorta ring assessed as reduction in 30 mM KCl-induced contraction after 15 mins; conditions: 0.25 h
# Thoracic aorta [2] = test: Vasorelaxing activity in Wistar rat endothelium-intact thoracic aorta ring assessed as reduction in 30 mM KCl-induced contraction at 300 uM after 15 mins relative to DMSO; conditions: 0.25 h
# Trachea [3] = test: Tracheorelaxant activity in Wistar rat trachea tonus assessed as reduction in 30 mM KCl-induced contraction after 15 mins; format: functional, tissue-based; conditions: 0.25 h
# Outline: (§1)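 Trachea rings (3-4 mm) from female Wistar rats were held in a 10 ml organ bath under the same conditions as the aorta and contracted with 30 mM KCl. Compound in DMSO was added cumulatively. EC50 was derived by non-linear regression; Emax is % relaxation at 100 µM.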
# Trachea [4] = test: Tracheorelaxant activity in Wistar rat trachea tonus assessed as reduction in 30 mM KCl-induced contraction at 100 uM after 15 mins relative to control; format: functional; conditions: 0.25 h
# Outline: as §1
# Trachea/thoracic aorta = test: Ratio of EC50 for Wistar rat trachea tonus to EC50 for Wistar rat endothelium-denuded thoracic aorta ring; format: functional; conditions: in the assay text read “endothelium-intact” for “endothelium-denuded”
# Outline: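 Ratio of trachea EC50 to aorta EC50, both measured against 30 mM KCl contraction in female Wistar rat rings, with cumulative compound addition in DMSO and EC50 from non-linear regression.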
# VSMC [5] = test: Induction of elastin synthesis in rat VSMC at 50 uM after 48 hrs by ELISA relative to control; format: functional
# Outline: (§2)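 Rat aortic VSMCs (collagenase/elastase digestion of intima-media, grown in DMEM 20% FBS on gelatin) serum-starved overnight in 1% FBS-DMEM, seeded 25000 cells/well, then exposed 48 h to compound in DMSO (<1% final); DMSO-only negative control, diazoxide reference. Fixed cells immunostained for elastin with HRP secondary, TMB substrate, absorbance 450 nm; 5-7 wells per concentration.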
# VSMC [6] = test: Induction of elastin synthesis in rat VSMC at 20 uM after 48 hrs by ELISA; format: functional, cell-based
# Outline: as §2
smiles,measurement,setting,value
COc1ccc(F)cc1C(C)NC(=O)N(C)S(=O)(=O)c1ccc(Cl)cc1 (racemic),EC50,Thoracic aorta [1],12.6 µM
same,Emax,Thoracic aorta [2],101%
COc1ccc(F)cc1C(C)NC(=O)NS(=O)(=O)c1ccc(Cl)cc1 (racemic),EC50,Thoracic aorta [1],> 300 µM
same,Emax,Thoracic aorta [2],54.7%
CCOc1ccc(F)cc1C(C)NC(=O)N(C)S(=O)(=O)c1ccc(Cl)cc1 (racemic),EC50,Thoracic aorta [1],24.5 µM
same,Emax,Thoracic aorta [2],101%
COc1ccc(F)cc1C(C)NC(=O)N(C)S(=O)(=O)c1ccc(C)cc1 (racemic),EC50,Thoracic aorta [1],11.7 µM
same,Emax,Thoracic aorta [2],106%
COc1ccc(OC)c(CNC(=O)NS(=O)(=O)c2ccc(Cl)cc2)c1,EC50,Thoracic aorta [1],> 300 µM
same,Emax,Thoracic aorta [2],-28%
Cc1ccc(S(=O)(=O)NC(=O)NC(C)c2cc(C)ccc2OCc2ccccc2)cc1 (racemic),EC50,Thoracic aorta [1],91.9 µM
same,Emax,Thoracic aorta [2],106%
COc1ccc(Br)cc1C(C)NC(=O)NS(=O)(=O)c1ccccc1 (racemic),EC50,Thoracic aorta [1],> 300 µM
same,Emax,Thoracic aorta [2],45.5%
CCOc1ccc(Cl)cc1C(C)NC(=O)N(C)S(=O)(=O)c1ccc(C)cc1 (racemic),EC50,Thoracic aorta [1],12.2 µM
same,Emax,Thoracic aorta [2],106%
COc1ccc(F)cc1C(C)NC(=O)NS(=O)(=O)c1ccccc1 (racemic),EC50,Thoracic aorta [1],> 300 µM
same,Emax,Thoracic aorta [2],1.2%
COc1ccc(OC)c(CNC(=O)N(C)S(=O)(=O)c2ccc(C)cc2)c1,EC50,Thoracic aorta [1],20.9 µM
same,Emax,Thoracic aorta [2],92.7%
Cc1ccc(S(=O)(=O)N(C)C(=O)NC(C)c2ccccc2OCc2ccccc2)cc1 (racemic),EC50,Thoracic aorta [1],31 µM
same,Emax,Thoracic aorta [2],93.2%
CCOc1ccc(Br)cc1C(C)NC(=O)N(C)S(=O)(=O)c1ccc(C)cc1 (racemic),EC50,Thoracic aorta [1],28.6 µM
same,Emax,Thoracic aorta [2],90.8%
Cc1ccc(S(=O)(=O)NC(=O)NC(C)c2cc(Br)ccc2OC(C)C)cc1 (stereo not given),EC50,Thoracic aorta [1],61.8 µM
same,Emax,Thoracic aorta [2],93.2%
COc1ccc(OC)c(CNC(=O)N(C)S(=O)(=O)c2ccccc2)c1,EC50,Trachea [3],18.5 µM
same,Emax,Trachea [4],150%
same,Ratio EC50,Trachea/thoracic aorta,0.9
same,EC50,Thoracic aorta [1],21.3 µM
same,Emax,Thoracic aorta [2],100%
CC(C)Oc1ccc(Br)cc1C(C)NC(=O)NS(=O)(=O)c1ccc(Cl)cc1 (racemic),EC50,Thoracic aorta [1],122 µM
same,Emax,Thoracic aorta [2],100%
CC(C)Oc1ccc(Br)cc1C(C)NC(=O)N(C)S(=O)(=O)c1ccccc1 (racemic),EC50,Thoracic aorta [1],32.1 µM
same,Emax,Thoracic aorta [2],81.5%
CC(NC(=O)N(C)S(=O)(=O)c1ccccc1)c1ccccc1OCc1ccccc1 (racemic),EC50,Thoracic aorta [1],21.7 µM
same,Emax,Thoracic aorta [2],92.3%
CC(NC(=O)N(C)S(=O)(=O)c1ccc(Cl)cc1)c1cc(Br)ccc1OCc1ccccc1 (stereo not given),EC50,Thoracic aorta [1],146 µM
same,Emax,Thoracic aorta [2],97.3%
CC(NC(=O)NS(=O)(=O)c1ccccc1)c1ccccc1OCc1ccccc1 (racemic),EC50,Thoracic aorta [1],> 200 µM
same,Emax,Thoracic aorta [2],59%
CCOc1ccc(Br)cc1C(C)NC(=O)N(C)S(=O)(=O)c1ccccc1 (racemic),EC50,Trachea [3],8.4 µM
same,Emax,Trachea [4],137%
same,Ratio EC50,Trachea/thoracic aorta,0.4
same,EC50,Thoracic aorta [1],19.8 µM
same,Emax,Thoracic aorta [2],104%
Cc1ccc(S(=O)(=O)N(C)C(=O)NC(C)c2cc(Br)ccc2OC(C)C)cc1 (racemic),EC50,Thoracic aorta [1],34.7 µM
same,Emax,Thoracic aorta [2],102%
CCOc1ccc(F)cc1C(C)NC(=O)NS(=O)(=O)c1ccc(C)cc1 (racemic),EC50,Thoracic aorta [1],> 300 µM
same,Emax,Thoracic aorta [2],26.2%
CCOc1ccc(Cl)cc1C(C)NC(=O)NS(=O)(=O)c1ccccc1 (stereo not given),EC50,Thoracic aorta [1],> 300 µM
same,Emax,Thoracic aorta [2],15.8%
CCOc1ccc(Cl)cc1C(C)NC(=O)NS(=O)(=O)c1ccc(C)cc1 (racemic),EC50,Thoracic aorta [1],> 300 µM
same,Emax,Thoracic aorta [2],45.5%
CC(C)Oc1ccc(Br)cc1C(C)NC(=O)N(C)S(=O)(=O)c1ccc(Cl)cc1 (racemic),EC50,Thoracic aorta [1],43.2 µM
same,Emax,Thoracic aorta [2],93.7%
COc1ccc(OC)c(CNC(=O)NS(=O)(=O)c2ccccc2)c1,EC50,Thoracic aorta [1],> 300 µM
same,Emax,Thoracic aorta [2],-20.3%
COc1ccc(Cl)cc1C(C)NC(=O)NS(=O)(=O)c1ccccc1 (racemic),EC50,Thoracic aorta [1],> 300 µM
same,Emax,Thoracic aorta [2],16.4%
Cc1ccc(S(=O)(=O)NC(=O)NC(C)c2ccccc2OCc2ccccc2)cc1 (racemic),EC50,Thoracic aorta [1],> 200 µM
same,Emax,Thoracic aorta [2],84.7%
CCOc1ccc(Br)cc1C(C)NC(=O)NS(=O)(=O)c1ccc(C)cc1 (racemic),EC50,Thoracic aorta [1],> 300 µM
same,Emax,Thoracic aorta [2],62.2%
CCOc1ccc(Br)cc1C(C)NC(=O)NS(=O)(=O)c1ccccc1 (racemic),EC50,Thoracic aorta [1],> 300 µM
same,Emax,Thoracic aorta [2],35.9%
COc1ccc(OC)c(CNC(=O)N(C)S(=O)(=O)c2ccc(Cl)cc2)c1,EC50,Thoracic aorta [1],18.2 µM
same,Emax,Thoracic aorta [2],93.6%
COc1ccc(F)cc1C(C)NC(=O)N(C)S(=O)(=O)c1ccccc1 (racemic),EC50,Thoracic aorta [1],10 µM
same,Emax,Thoracic aorta [2],109%
COc1ccc(Br)cc1C(C)NC(=O)NS(=O)(=O)c1ccc(Cl)cc1 (racemic),EC50,Thoracic aorta [1],80.9 µM
same,Emax,Thoracic aorta [2],82.6%
CCOc1ccc(Cl)cc1C(C)NC(=O)N(C)S(=O)(=O)c1ccccc1 (stereo not given),Activity,VSMC [5],Active
same,Activity,VSMC [6],inactive
same,EC50,Thoracic aorta [1],10.5 µM
same,Emax,Thoracic aorta [2],104%
Cc1ccc(OCc2ccccc2)c(C(C)NC(=O)NS(=O)(=O)c2ccccc2)c1 (racemic),EC50,Thoracic aorta [1],> 200 µM
same,Emax,Thoracic aorta [2],90.7%
CC(NC(=O)NS(=O)(=O)c1ccc(Cl)cc1)c1ccccc1OCc1ccccc1 (racemic),EC50,Thoracic aorta [1],157 µM
same,Emax,Thoracic aorta [2],103%
Cc1ccc(S(=O)(=O)NC(=O)NC(C)c2cc(Br)ccc2OCc2ccccc2)cc1 (racemic),EC50,Thoracic aorta [1],138 µM
same,Emax,Thoracic aorta [2],92.5%
CCOc1ccc(F)cc1C(C)NC(=O)N(C)S(=O)(=O)c1ccccc1 (racemic),EC50,Thoracic aorta [1],11.5 µM
same,Emax,Thoracic aorta [2],106%
COc1ccc(F)cc1C(C)NC(=O)NS(=O)(=O)c1ccc(C)cc1 (racemic),EC50,Thoracic aorta [1],> 300 µM
same,Emax,Thoracic aorta [2],-4.5%
CCOc1ccc(Cl)cc1C(C)NC(=O)N(C)S(=O)(=O)c1ccc(Cl)cc1 (racemic),EC50,Thoracic aorta [1],14.6 µM
same,Emax,Thoracic aorta [2],105%
COc1ccc(Br)cc1C(C)NC(=O)N(C)S(=O)(=O)c1ccccc1 (racemic),EC50,Trachea [3],8.4 µM
same,Emax,Trachea [4],125%
same,Ratio EC50,Trachea/thoracic aorta,0.5
same,EC50,Thoracic aorta [1],16.8 µM
same,Emax,Thoracic aorta [2],98%
Cc1ccc(S(=O)(=O)N(C)C(=O)NC(C)c2cc(Br)ccc2OCc2ccccc2)cc1 (racemic),EC50,Thoracic aorta [1],67.1 µM
same,Emax,Thoracic aorta [2],47.9%
COc1ccc(OC)c(CNC(=O)NS(=O)(=O)c2ccc(C)cc2)c1,EC50,Thoracic aorta [1],> 300 µM
same,Emax,Thoracic aorta [2],-14.5%
COc1ccc(Br)cc1C(C)NC(=O)N(C)S(=O)(=O)c1ccc(C)cc1 (stereo not given),EC50,Trachea [3],12.8 µM
same,Emax,Trachea [4],143%
same,Ratio EC50,Trachea/thoracic aorta,0.7
same,EC50,Thoracic aorta [1],19.1 µM
same,Emax,Thoracic aorta [2],97.7%
Cc1ccc(S(=O)(=O)N(C)C(=O)NC(C)c2cc(C)ccc2OCc2ccccc2)cc1 (racemic),EC50,Thoracic aorta [1],181 µM
same,Emax,Thoracic aorta [2],82.9%
CCOc1ccc(F)cc1C(C)NC(=O)NS(=O)(=O)c1ccccc1 (racemic),EC50,Thoracic aorta [1],> 300 µM
same,Emax,Thoracic aorta [2],46.4%
COc1ccc(Br)cc1C(C)NC(=O)NS(=O)(=O)c1ccc(C)cc1 (racemic),EC50,Thoracic aorta [1],> 300 µM
same,Emax,Thoracic aorta [2],67.6%
Cc1ccc(OCc2ccccc2)c(C(C)NC(=O)N(C)S(=O)(=O)c2ccccc2)c1 (stereo not given),EC50,Thoracic aorta [1],68.2 µM
same,Emax,Thoracic aorta [2],86.1%
CC(NC(=O)NS(=O)(=O)c1ccccc1)c1cc(Br)ccc1OCc1ccccc1 (racemic),EC50,Thoracic aorta [1],130 µM
same,Emax,Thoracic aorta [2],92.3%
CCOc1ccc(Br)cc1C(C)NC(=O)NS(=O)(=O)c1ccc(Cl)cc1 (racemic),EC50,Thoracic aorta [1],171 µM
same,Emax,Thoracic aorta [2],77.6%
CC1=Nc2ccc(Cl)cc2S(=O)(=O)N1 [DIAZOXIDE],Activity,VSMC [5],92%
same,Activity,VSMC [6],inactive
CCOc1ccc(F)cc1C(C)NC(=O)N(C)S(=O)(=O)c1ccc(C)cc1 (racemic),EC50,Thoracic aorta [1],7.8 µM
same,Emax,Thoracic aorta [2],104%
CCOc1ccc(Br)cc1C(C)NC(=O)N(C)S(=O)(=O)c1ccc(Cl)cc1 (racemic),EC50,Thoracic aorta [1],55.7 µM
same,Emax,Thoracic aorta [2],71%
COc1ccc(Br)cc1C(C)NC(=O)N(C)S(=O)(=O)c1ccc(Cl)cc1 (racemic),EC50,Trachea [3],39.3 µM
same,Emax,Trachea [4],125%
same,Ratio EC50,Trachea/thoracic aorta,2
same,EC50,Thoracic aorta [1],19.1 µM
same,Emax,Thoracic aorta [2],93.6%
CCOc1ccc(F)cc1C(C)NC(=O)NS(=O)(=O)c1ccc(Cl)cc1 (racemic),EC50,Thoracic aorta [1],> 300 µM
same,Emax,Thoracic aorta [2],52.7%
COc1ccc(Cl)cc1C(C)NC(=O)N(C)S(=O)(=O)c1ccc(Cl)cc1 (racemic),EC50,Thoracic aorta [1],20 µM
same,Emax,Thoracic aorta [2],103%
COc1ccc(Cl)cc1C(C)NC(=O)NS(=O)(=O)c1ccc(Cl)cc1 (racemic),EC50,Thoracic aorta [1],> 300 µM
same,Emax,Thoracic aorta [2],40.9%
CC(NC(=O)N(C)S(=O)(=O)c1ccc(Cl)cc1)c1ccccc1OCc1ccccc1 (racemic),EC50,Thoracic aorta [1],38.4 µM
same,Emax,Thoracic aorta [2],91.1%
COc1ccc(Cl)cc1C(C)NC(=O)NS(=O)(=O)c1ccc(C)cc1 (racemic),EC50,Thoracic aorta [1],> 300 µM
same,Emax,Thoracic aorta [2],36.6%
CC(C)Oc1ccc(Br)cc1C(C)NC(=O)NS(=O)(=O)c1ccccc1 (racemic),EC50,Thoracic aorta [1],143 µM
same,Emax,Thoracic aorta [2],73.2%
COc1ccc(Cl)cc1C(C)NC(=O)N(C)S(=O)(=O)c1ccc(C)cc1 (racemic),EC50,Thoracic aorta [1],13.8 µM
same,Emax,Thoracic aorta [2],107%
Cc1ccc(OCc2ccccc2)c(C(C)NC(=O)N(C)S(=O)(=O)c2ccc(Cl)cc2)c1 (racemic),EC50,Thoracic aorta [1],142 µM
same,Emax,Thoracic aorta [2],76.9%
CCOc1ccc(Cl)cc1C(C)NC(=O)NS(=O)(=O)c1ccc(Cl)cc1 (racemic),EC50,Thoracic aorta [1],281 µM
same,Emax,Thoracic aorta [2],69.7%
CC(NC(=O)N(C)S(=O)(=O)c1ccccc1)c1cc(Br)ccc1OCc1ccccc1 (racemic),EC50,Thoracic aorta [1],60.3 µM
same,Emax,Thoracic aorta [2],56.8%
